Measurements reported in ChEMBL document CHEMBL1154929, “Novel tetrahydrochinoline derived CETP inhibitors” (Bioorg Med Chem Lett, 2010).

How the values were obtained:
[1] = biological target: T1, Cholesteryl ester transfer protein (Homo sapiens, UniProt P11597); experiment: Inhibition of CETP assessed as cholesterol ester transfer after 4 hrs by microemulsion based fluorescence assay
T1 sequence (P11597 whole entry): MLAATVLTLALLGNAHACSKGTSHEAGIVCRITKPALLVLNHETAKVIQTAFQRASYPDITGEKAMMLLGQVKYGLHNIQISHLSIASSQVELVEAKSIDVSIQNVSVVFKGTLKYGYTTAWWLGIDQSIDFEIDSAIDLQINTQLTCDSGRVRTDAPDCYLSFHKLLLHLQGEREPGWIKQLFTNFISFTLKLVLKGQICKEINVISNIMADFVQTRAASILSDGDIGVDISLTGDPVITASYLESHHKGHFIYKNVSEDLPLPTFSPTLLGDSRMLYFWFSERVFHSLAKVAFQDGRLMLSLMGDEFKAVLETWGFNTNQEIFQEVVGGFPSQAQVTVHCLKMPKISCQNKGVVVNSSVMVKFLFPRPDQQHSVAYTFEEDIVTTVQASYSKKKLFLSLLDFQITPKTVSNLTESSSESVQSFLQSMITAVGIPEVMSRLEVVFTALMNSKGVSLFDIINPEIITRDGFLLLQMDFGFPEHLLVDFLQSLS
Outline: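 CETP-containing sample (1–3 µg CETP enriched from human plasma) incubated at 37 °C for 4 h with compound in DMSO and a liposome emulsion (1 vol donor, 1 vol buffer, 2 vol acceptor). Liposomes were made by dioxane injection into 50 mM Tris/HCl pH 7.3, 150 mM NaCl, 2 mM EDTA, then sonicated. Read-out was the fluorescence increase versus a DMSO control.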

[2] = biological target: T1, Cholesteryl ester transfer protein; experiment: Inhibition of human plasma CETP assessed as [3H]cholesterol ester transfer after 18 hrs by scintillation proximity assay; format: cell-free
Outline: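 Scintillation proximity assay. HDL-³H-cholesteryl ester (~50,000 cpm) and biotin-LDL were incubated at 37 °C for 18 h with CETP (1 mg/ml stock) in […]/0.15 M NaCl/0.1% BSA/0.05% NaN₃ pH 7.4. Compound was dissolved in 10% DMSO/1% BSA. Streptavidin SPA beads were added with 1 h shaking, then scintillation counting. Buffer-only and CETP incubations served as controls.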

[3] = biological target: T1, Cholesteryl ester transfer protein; experiment: Inhibition of human plasma CETP assessed as cholesterol ester transfer after 24 hrs by fluorescence assay; format: cell-free
Outline: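 Donor liposomes (12% v/v) and compound in DMSO (2% v/v) added to human plasma (86% v/v) and incubated at 37 °C for 24 h. Transfer was taken as the fluorescence change at 510/520 nm, compared with a DMSO control.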

[4] = Half life in rat plasma; format: ADME, organism-based
[5] = Oral bioavailability in rat; format: ADME, organism-based; conditions: in vivo
[6] = Half life in dog plasma; format: ADME, organism-based, Canis lupus familiaris
[7] = Half life in mouse plasma; format: ADME, organism-based
[8] = Oral bioavailability in dog; format: ADME, organism-based, Canis lupus familiaris; conditions: in vivo

SMILES | IC50 [1] [nM] | also measured
CC1(C)Cc2nc(C3CCCC3)c(C(=O)c3ccc(C(F)(F)F)cc3)c(C3CCN(C(=O)OCc4ccccc4)CC3)c2[C@@H](O)C1 | 500 | –
CC1(C)Cc2nc(C3CCCC3)c(C(=O)c3ccc(C(F)(F)F)cc3)c(CN3CCCCC3)c2[C@@H](O)C1 | 15000 | –
CC1(C)Cc2nc(C3CCCC3)c(C(=O)c3ccc(C(F)(F)F)cc3)c(CCl)c2[C@@H](O)C1 | 15000 | –
O=C(c1ccc(C(F)(F)F)cc1)c1c(C2CCCC2)nc2c(c1C1CCCCC1)[C@@H](O)CC1(CCC1)C2 | 55 | –
CCC(C)c1c(C(=O)c2ccc(C(F)(F)F)cc2)c(C2CCCC2)nc2c1[C@@H](O)CC(C)(C)C2 (stereo not given in full) | 2000 | –
CC1(C)Cc2nc(C3CCCC3)c(C(=O)c3ccc(C(F)(F)F)cc3)c(CC(F)(F)F)c2[C@@H](O)C1 | 3000 | –
CCOC(=O)c1c(C(=O)c2ccc(C(F)(F)F)cc2)c(C2CCCC2)nc2c1[C@@H](O)CC(C)(C)C2 | > 20000 | –
CC1(C)Cc2nc(C3CCCC3)c(C(=O)c3ccc(C(F)(F)F)cc3)c(C3CCNCC3)c2[C@@H](O)C1 | > 20000 | –
CC(C)c1nc2c(c(C3CCCCC3)c1[C@@H](O)c1ccc(C(F)(F)F)cc1)[C@@H](O)CC1(CCC1)C2 | 70 | –
CC1(C)Cc2nc(C3CCCC3)c(C(=O)c3ccc(C(F)(F)F)cc3)c(C3CCCCC3)c2[C@@H](O)C1 | 60 | –
CC1(C)Cc2nc(C3CCCC3)c(C(=O)c3ccc(C(F)(F)F)cc3)c(N3CCCC3)c2[C@@H](O)C1 | 4000 | –
CC(C)c1nc2c(c(C3CCCCC3)c1[C@@H](F)c1ccc(C(F)(F)F)cc1)[C@@H](O)CC(C)(C)C2 | 30 | IC50 [2]: 23 nM; IC50 [3]: 75 nM
CC1(C)Cc2nc(C3CCCC3)c([C@@H](F)c3ccc(C(F)(F)F)cc3)c(C3CCCCC3)c2[C@@H](O)C1 | 25 | half-life [4]: 7.2 h; IC50 [2]: 7 nM; bioavailability [5]: 44%; half-life [6]: 8.6 h; half-life [7]: 5 h; bioavailability [8]: 74%; IC50 [3]: 50 nM
CC1(C)Cc2nc(C3CCCC3)c(Cc3ccc(C(F)(F)F)cc3)c(C3CCCCC3)c2[C@@H](O)C1 | 39 | IC50 [3]: 300 nM
CC(C)c1nc2c(c(C3CCCCC3)c1[C@@H](F)c1ccc(C(F)(F)F)cc1)[C@@H](O)CC1(CCC1)C2 | 17 | IC50 [2]: 33 nM; IC50 [3]: 70 nM
O[C@@H](c1ccc(C(F)(F)F)cc1)c1c(C2CCCC2)nc2c(c1C1CCCCC1)[C@@H](O)CC1(CCC1)C2 | 100 | –

SMILES | IC50 [1] [nM] | also measured
O[C@H]1CC2(CCC2)Cc2nc(C3CCCC3)c([C@@H](F)c3ccc(C(F)(F)F)cc3)c(C3CCCCC3)c21 | 22 | IC50 [2]: 62 nM; IC50 [3]: 60 nM
CC1(C)Cc2nc(C3CCCC3)c([C@@H](F)c3ccc(C(F)(F)F)cc3)c(-c3ccc(F)cc3)c2[C@@H](O)C1 | 31 | –
CC(C)c1nc2c(c(-c3ccc(F)cc3)c1[C@@H](F)c1ccc(C(F)(F)F)cc1)[C@@H](O)CC1(CCC1)C2 | 24 | –
CCc1c(C(=O)c2ccc(C(F)(F)F)cc2)c(C2CCCC2)nc2c1[C@@H](O)CC(C)(C)C2 | 4500 | –
CC(C)c1nc2c(c(C3CCCCC3)c1C(=O)c1ccc(C(F)(F)F)cc1)[C@@H](O)CC1(CCC1)C2 | 33 | –
CC1(C)Cc2nc(C3CCCC3)c(C(=O)c3ccc(C(F)(F)F)cc3)c(C3CC3)c2[C@@H](O)C1 | 3000 | –
CC1(C)Cc2nc(C3CCCC3)c(C(=O)c3ccc(C(F)(F)F)cc3)c(C3CCCC3)c2[C@@H](O)C1 | 90 | –
O=C(c1ccc(C(F)(F)F)cc1)c1c(C2CCCC2)nc2c(c1C1CCCC1)[C@@H](O)CC1(CCC1)C2 | 70 | –
CC(C)c1nc2c(c(C3CCCCC3)c1C(=O)c1ccc(C(F)(F)F)cc1)[C@@H](O)CC(C)(C)C2 | 70 | –
CCCCCc1c(C(=O)c2ccc(C(F)(F)F)cc2)c(C2CCCC2)nc2c1[C@@H](O)CC(C)(C)C2 | 2000 | –
CC(C)c1c(C(=O)c2ccc(C(F)(F)F)cc2)c(C2CCCC2)nc2c1[C@@H](O)CC(C)(C)C2 | 600 | –
CC(C)c1c(C(=O)c2ccc(C(F)(F)F)cc2)c(C2CCCC2)nc2c1[C@@H](O)CC1(CCC1)C2 | 300 | –
CCCc1c(C(=O)c2ccc(C(F)(F)F)cc2)c(C2CCCC2)nc2c1[C@@H](O)CC1(CCC1)C2 | 600 | –
CC(C)c1nc2c(c(C3CCCCC3)c1[C@@H](O)c1ccc(C(F)(F)F)cc1)[C@@H](O)CC(C)(C)C2 (relative stereo) | 80 | –
CC1(C)Cc2nc(C3CCCC3)c([C@@H](O)c3ccc(C(F)(F)F)cc3)c(C3CCCCC3)c2[C@@H](O)C1 (relative stereo) | 100 | –
